# Reference: ChEMBL document CHEMBL1799922, “Synthesis and antimycobacterial activity of prodrugs of indeno[2,1-c]quinoline derivatives” (Eur J Med Chem, 2011)
# Tests used:
# Serum = test: Stability of the compound in 80% human blood serum assessed as hydrolysis to 2-bromo-6-(1H-imidazol-1-yl)-7H-indeno[2,1-c]quinolin-7-one oxime at 1 mg after 24 hrs at 37 degC by LC-MS analysis; format: ADME, cell-free; parameters: scale not given: the % may be the effect or the level left
# Method in brief: (§1)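 Enzymatic hydrolysis: 1 mg prodrug dissolved in 1 mL ethanol, then 200 µL preheated human blood serum diluted to 80% with 0.16 M phosphate buffer (pH 7.4) was added. Samples were kept at 37 °C (24 h) and centrifuged 10 min at 10,000 rpm. Remaining prodrug in the supernatant was monitored by TLC and LC-MS. t1/2 is the time to 50% hydrolysis.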
# [1] = test system: Mycobacterium tuberculosis; test: Antimicrobial activity against Mycobacterium tuberculosis H37Rv ATCC 27294 after 16 to 24 hrs by microplate alamar blue assay; format: functional
# Method in brief: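 M. tuberculosis H37Rv inoculum 2×10^5 cfu/mL (100 µL) added to twofold dilutions in Middlebrook 7H12 medium; final test range 128 µM to 0.5 µM from 12.8 mM DMSO stocks. Incubated 37 °C; day 7 Tween 80 plus Alamar Blue added, further 16-24 h at 37 °C. Fluorescence ex 530/em 590 nm; MIC = lowest concentration giving >90% fluorescence reduction versus replicate bacteria-only controls. Rifampin, isoniazid controls.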
# [2] = Cytotoxicity against human U937 cells assessed as cell viability at 1.25 ug/ml after 72 hrs by MTT assay; format: cell-based, U-937; conditions: read-out: Activity
# Method in brief: (§2)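 U937 human monocytic cells plated at 1 × 10^5 cells/mL and allowed to adhere for 1 h at 37 °C in 5% CO2. Non-adherent cells were washed off with RPMI 1640. Adherent cells were exposed to compound in triplicate, with medium alone as the live control and 3% Tween 20 as the dead control. MTT (5 mg/mL in PBS) was then added for 3 h at 37 °C. Formazan was dissolved in 0.4 M HCl/isopropanol and absorbance read at 600 nm. Results are expressed as % cell viability.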
# [3] = Half life in 10% aqueous ammonia buffer at pH 8 assessed as hydrolysis to 2-bromo-6-(1H-imidazol-1-yl)-7H-indeno[2,1-c]quinolin-7-one oxime at 37 degC by LC-MS analysis; format: physicochemical
# Method in brief: (§3)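 Chemical hydrolysis: 1 mg prodrug dissolved in 1 mL of 10% aqueous ammonia in methanol (pH 8) and held in a thermostatted water bath at 37 °C, up to 24 h. Conversion to the parent oxime was followed by TLC and LC-MS. t1/2 is the time to 50% hydrolysis.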
# [4] = Cytotoxicity against human U937 cells assessed as cell viability at 20 ug/ml after 72 hrs by MTT assay; format: cell-based, U-937; conditions: read-out: Activity; method in brief: as §2
# [5] = Cytotoxicity against human U937 cells assessed as cell viability at 5 ug/ml after 72 hrs by MTT assay; format: cell-based, U-937; conditions: read-out: Activity; method in brief: as §2
# [6] = Selectivity index, ratio CC50 for human U937 cells to MIC for Mycobacterium tuberculosis H37Rv ATCC 27294; format: functional, U-937
# [7] = Half life in human blood serum by LC-MS analysis; format: ADME, cell-free, Plasma; method in brief: as §1
# [8] = Cytotoxicity against human U937 cells assessed as cell viability at 10 ug/ml after 72 hrs by MTT assay; format: cell-based, U-937; conditions: read-out: Activity; method in brief: as §2
# [9] = Octanol-water partition coefficient, log P of the compound at pH 7.4 at room temperature by UV spectrophotometric analysis; format: physicochemical
# Method in brief: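 Shake-flask method at room temperature: 1-octanol and phosphate buffer (pH 7.4) were pre-saturated by shaking for 24 h. Compound at 10^-4 M in equal volumes of both phases was shaken vigorously for 1 h, left to stand 15 min, then centrifuged 10 min at 10,000 rpm. UV absorbance of each phase was read at 280 nm against blanks, and P was taken as the octanol/water absorbance ratio.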
# [10] = Stability of the compound in 10% aqueous ammonia buffer at pH 8 assessed as hydrolysis to 2-bromo-6-(1H-imidazol-1-yl)-7H-indeno[2,1-c]quinolin-7-one oxime at 1 mg at 37 degC by LC-MS analysis; format: physicochemical; parameters: scale not given: the % may be the effect or the level left; method in brief: as §3
SMILES,Activity (Serum),MIC [1] [µg/mL],"viability at 72 h, 1.25 ug/ml [2] [%]",half-life [3] [h],"viability at 72 h, 20 ug/ml [4] [%]","viability at 72 h, 5 ug/ml [5] [%]",Selectivity Index [6],half-life [7] [h],"viability at 72 h, 10 ug/ml [8] [%]",logD [9],Activity [10] [%]
CC(=O)O/N=C1\c2ccccc2-c2c1c(-n1ccnc1)nc1ccc(Br)cc21,94%,< 0.2,87,48,42,78,>71,84,59,1.1,95
CCCC(=O)O/N=C1\c2ccccc2-c2c1c(-n1ccnc1)nc1ccc(Br)cc21,90%,< 0.2,85,36,70,88,>200,96,69,1.5,95
CC(C)(C)OC(=O)N1CCC[C@H]1C(=O)O/N=C1\c2ccccc2-c2c1c(-n1ccnc1)nc1ccc(Br)cc21,95%,0.39,87,12,78,86,>102,24,74,1.3,90
CCCCCCCCCC(=O)O/N=C1\c2ccccc2-c2c1c(-n1ccnc1)nc1ccc(Br)cc21,90%,3,100,24,–,–,–,144,81,1.4,90
CC1(OC(=O)CC(F)(F)F)c2ccccc2-c2c1c(-n1ccnc1)nc1ccc(Br)cc21 (centres undefined),–,0.5,92,24,26,80,22.4,480,62,1.8,96
CCCCCCCC(=O)OC1(C)c2ccccc2-c2c1c(-n1ccnc1)nc1ccc(Br)cc21 (centres undefined),Not Active,3.42,87,264,17,72,2.5,–,52,1.8,90
CC(C)[C@H](NC(=O)OCC1c2ccccc2-c2ccccc21)C(=O)O/N=C1\c2ccccc2-c2c1c(N1CCN(c3ccccn3)CC1)nc1ccc(Br)cc21,7%,1.47,85,24,80,89,>27,–,81,1.8,96
CC(=O)NCC(=O)O/N=C1\c2ccccc2-c2c1c(N1CCN(c3ccccn3)CC1)nc1ccc(Br)cc21,95%,6,83,144,–,–,–,192,77,1.2,95
CCCCC(=O)OC1(C)c2ccccc2-c2c1c(-n1ccnc1)nc1ccc(Br)cc21 (centres undefined),Not Active,1.53,91,288,4,75,5.6,–,48,1.7,90
